This passage reports Activity results from ChEMBL document CHEMBL4765378, “Discovery of simplified benzazole fragments derived from the marine benzosceptrin B as necroptosis inhibitors involving the receptor interacting protein Kinase-1” (Eur J Med Chem, 2020).

The source made the active and inactive calls. The calls are words filed in the database; no cut-off is given here. Where a SMILES comes first, the peptide text is derived from it. The star is where a group is joined. Cbz = O=C(OCc1ccccc1)*; CH2F = FC*

The first series has as its system Jurkat. Nature of the series: Protection against staurosporine-induced apoptosis in human Jurkat assessed as increase in cell viability at 20 uM measured after 24 hrs by MTS assay. It is filed as functional, cell-based.
Conditions: not given
For orientation: Tetrazolium dyes change colour on reduction, which living cells bring about.
With `CC(C)[C@H](NC(=O)OCc1ccccc1)C(=O)N[C@@H](C)C(=O)N[C@@H](CC(=O)O)C(=O)CF` (Cbz-Val-Ala-Asp-CH2F), the outcome was inactive.

Tested on in the next series: not listed separately
Nature of the series: Cytotoxicity against human FADD-deficient Jurkat I 2.1 cells assessed as reduction in cell viability at >10 uM measured after 24 hrs by MTS assay. As to conditions: jurkat i 2.1, 24 h. The class given is cell-based.
`CC(C)CNc1nc2ccc([N+](=O)[O-])cc2[nH]1`: the Activity entry is on record as “Toxic”.
Still for that read-out and setting: as for `O=[N+]([O-])c1ccc2nc(Nc3ccccc3)[nH]c2c1`, the entry is “Toxic”.
Still for that read-out and setting: as for `O=[N+]([O-])c1ccc2nc(NC3CCCCC3)[nH]c2c1`, the entry is “Toxic”.

For a further series, the target named is T1, Receptor-interacting serine/threonine-protein kinase 1 (Homo sapiens) (UniProt Q13546).
T1 sequence (whole entry): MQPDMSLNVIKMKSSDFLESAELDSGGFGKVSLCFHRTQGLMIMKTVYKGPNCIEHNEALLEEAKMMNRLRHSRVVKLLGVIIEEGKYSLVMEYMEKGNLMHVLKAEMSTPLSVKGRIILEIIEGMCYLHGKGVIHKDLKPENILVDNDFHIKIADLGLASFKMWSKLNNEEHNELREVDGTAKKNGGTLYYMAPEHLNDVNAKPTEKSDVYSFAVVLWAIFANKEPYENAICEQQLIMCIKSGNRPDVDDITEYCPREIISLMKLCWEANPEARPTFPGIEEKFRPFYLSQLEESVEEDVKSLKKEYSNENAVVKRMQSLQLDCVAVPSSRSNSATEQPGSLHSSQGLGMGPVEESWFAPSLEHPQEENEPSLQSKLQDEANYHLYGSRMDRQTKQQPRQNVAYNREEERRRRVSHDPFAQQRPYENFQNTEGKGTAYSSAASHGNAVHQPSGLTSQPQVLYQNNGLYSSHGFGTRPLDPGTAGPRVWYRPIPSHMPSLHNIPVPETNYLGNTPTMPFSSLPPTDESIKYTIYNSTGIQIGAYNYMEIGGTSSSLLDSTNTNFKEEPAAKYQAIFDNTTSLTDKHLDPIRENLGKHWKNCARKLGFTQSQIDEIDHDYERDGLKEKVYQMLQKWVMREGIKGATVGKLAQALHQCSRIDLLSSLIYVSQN
The experiment in a line: Inhibition of RIPK1 in human FADD-deficient Jurkat I 2.1 cells assessed as protection against TNFalpha-induced necroptosis by measuring remaining viable cells at 10 uM measured after 24 hrs by MTS assay relative to TNFalpha.
Conditions: not given
It is filed as cell-based. In outline:
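FADD-deficient Jurkat cells co-treated 24 h with 10 ng/ml human recombinant TNF-α and 10 μM compound; MTS viability normalized to DMSO control (100%); protection delta = viability with TNF-α plus compound minus viability with TNF-α alone (negative if toxic); n = 3.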
In the case of `COCCNc1nc2cccc([N+](=O)[O-])c2[nH]1`, the Activity was -2.3%.
On the same count and under the same terms, as for `CCNc1nc2ccc(Br)cc2[nH]1`, the figure is 10.4%; as for `CC(C)CNc1nc2ccc([N+](=O)[O-])cc2[nH]1`, 53.7%; as for `CCCCNc1nc2cccc(C(=O)OC)c2[nH]1`, 29.2%.
Still for that read-out and setting: as for `CCCCNc1nc2ccc(-c3cccs3)cc2[nH]1`, the figure is -20.5%.
Same read-out and setting: as for `CCCCNc1nc2ccc(C#N)cc2[nH]1`, the figure is 6.3%; as for `CCNc1nc2ccc(-c3cccc([N+](=O)[O-])c3)cc2[nH]1`, -19.4%; as for `CCCCNc1nc2ccc([N+](=O)[O-])cc2s1`, 28%.
`O=[N+]([O-])c1ccc2sc(Cl)nc2c1`: the Activity stood at 0.1%.
Still for that read-out and setting: next, `CCCNc1nc2ccc([N+](=O)[O-])cc2[nH]1`: 20%; `O=[N+]([O-])c1cccc2nc(Nc3ccccc3)[nH]c12`: 0%.
Still for that read-out and setting: next, `CC(C)Nc1nc2cccc([N+](=O)[O-])c2[nH]1`: 1%.
On the same count and under the same terms, next, `CCCCNc1nc2ccc(-c3cccc(OC)c3)cc2[nH]1`: -16.8%; `COCCNc1nc2ccc([N+](=O)[O-])cc2[nH]1`: 5.6%; `O=[N+]([O-])c1ccc(Nc2nc3ccc([N+](=O)[O-])cc3[nH]2)cc1`: 3.6%.
As to `Oc1ccc(-c2cc3cccnc3[nH]2)cc1`, the Activity is 57.9%.
The same measure, in the same setting: as for `O=[N+]([O-])c1ccc2nc(Nc3ccc(C(F)(F)F)cc3)[nH]c2c1`, the figure is -30.8%; as for `Clc1ccc2nc(NC3CCCCC3)[nH]c2c1`, 38.2%.
The same measure, in the same setting: as for `CC(C)Nc1nc2ccc([N+](=O)[O-])cc2[nH]1`, the figure is 16.2%; as for `CCCCNc1nc2ccc(Br)cc2[nH]1`, 7.3%.
For the molecule `C#CCNc1nc2ccc([N+](=O)[O-])cc2[nH]1`, the Activity came out at 3.4%.
On the same count and under the same terms, next, `N#Cc1ccc(Nc2nc3ccc([N+](=O)[O-])cc3[nH]2)cc1`: -31.4%.
For `CCOC(=O)CNc1nc2ccc([N+](=O)[O-])cc2[nH]1`, the Activity is 15.3%.
Still for that read-out and setting: next, `CCCCNc1nc2ccc(-c3cn(Cc4ccccc4)nn3)cc2[nH]1`: -10.5%; `CCNc1nc2ccc([N+](=O)[O-])cc2[nH]1`: 6.4%.
The same measure, in the same setting: next, `C=CCNc1nc2ccc([N+](=O)[O-])cc2[nH]1`: 4.7%; `Cc1ccc2nc(NC3CCCCC3)[nH]c2c1`: 7%.
On the same count and under the same terms, as for `CCCCNc1nc2ccc(C(=O)OC)cc2[nH]1`, the figure is 2.9%; as for `O=C(Nc1nc2ccc([N+](=O)[O-])cc2[nH]1)c1ccccc1`, -21.3%.
For `CCCCCCCCNc1nc2ccc([N+](=O)[O-])cc2[nH]1`, the Activity is 6.4%.
The same measure, in the same setting: as for `CCCCNc1nc2cc(C(F)(F)F)cc(Br)c2[nH]1`, the figure is 23.7%; as for `CN(C)c1ccc(Nc2nc3ccc([N+](=O)[O-])cc3[nH]2)cc1`, 14%.
Still for that read-out and setting: next, `CCCCNc1nc2ccc(C#C[Si](C)(C)C)cc2[nH]1`: -18.5%.
Same read-out and setting: as for `CCCCNc1nc2ccc(C(=O)NCCCc3ccccc3)cc2[nH]1`, the figure is -3.6%; as for `CCCCNc1nc2cccc([N+](=O)[O-])c2[nH]1`, 1.2%; as for `COC(=O)c1cccc2nc(NC3CCCCC3)[nH]c12`, 21.7%.
On to `CCNC(=O)CNc1nc2ccc([N+](=O)[O-])cc2[nH]1`, for which the Activity is 1.9%.
Still for that read-out and setting: as for `CCCCNc1nc2ccc(I)cc2[nH]1`, the figure is -16.3%; as for `O=[N+]([O-])c1ccc2nc(Nc3ccc(Br)cc3)[nH]c2c1`, -6.1%; as for `O=[N+]([O-])c1ccc2nc(Nc3ccccc3)[nH]c2c1`, 41.9%.
The same measure, in the same setting: as for `CCNc1nc2ccc(-c3ccccc3Cl)cc2[nH]1`, the figure is 4.9%; as for `CCCCNc1nc2ccc(-c3cccc([N+](=O)[O-])c3)cc2[nH]1`, -20.6%; as for `O=[N+]([O-])c1cccc2nc(NC3CCCCC3)[nH]c12`, 13%.
Still for that read-out and setting: next, `O=[N+]([O-])c1cccc2nc(NCc3ccccc3)[nH]c12`: 5.1%.
Turning to `CCCCNc1nc2ccc(C(=O)NCc3ccccc3)cc2[nH]1`, the Activity was determined as 5%.
Same read-out and setting: next, `CCNc1nc2ccc(-c3cccc(OC)c3)cc2[nH]1`: -12.8%; `Brc1ccc2nc(NC3CCCCC3)[nH]c2c1`: 43.7%.
The same measure, in the same setting: next, `C#Cc1ccc2nc(NCCCC)[nH]c2c1`: -21.3%; `CCCCNC(=O)CNc1nc2ccc([N+](=O)[O-])cc2[nH]1`: 4.6%; `O=[N+]([O-])c1ccc2nc(NCc3ccccc3)[nH]c2c1`: 9%.
`CCCCNc1nc2ccc(C(=O)NCCc3ccccc3)cc2[nH]1`: the Activity is 2.6%.
Still for that read-out and setting: next, `CCCCNc1nc2ccc(-n3cnnn3)cc2[nH]1`: -1.32%; `CCCCCCNc1nc2ccc([N+](=O)[O-])cc2[nH]1`: 23.6%; `O=[N+]([O-])c1ccc2nc(NC3CCCCC3)[nH]c2c1`: 68.1%.

The next series has as its system Jurkat. The experiment in a line: Protection against TRAIL-induced apoptosis in human Jurkat assessed as increase in cell viability at 20 uM measured after 24 hrs by MTS assay. It is filed as functional, cell-based.
Conditions: not given
Regarding `CC(C)[C@H](NC(=O)OCc1ccccc1)C(=O)N[C@@H](C)C(=O)N[C@@H](CC(=O)O)C(=O)CF` (Cbz-Val-Ala-Asp-CH2F), the result was inactive.
